Screening results from PubChem.
The full list was thinned out, with hits kept by preference.
Yeast growth inh – chemicals that inhibit yeast BB579 growth in restrictive medium (lifespan-shortening candidates); S. cerevisiae BB579 growth, OD615, 48 h; inhibition, % at 10 µM; 140,000 compounds, 0.51% hits;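 active = inhibition above a set limit, 3 SD over the mean compound inhibition, cut at about 44% in these data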
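Assay system: S. cerevisiae DeaD strain BB579 yeast. Medium: CSMM-D restrictive synthetic medium containing dextrose (glucose). Times: 4 h cell preincubation, 48 h compound exposure, 30 °C humidified. Signal: OD615 turbidity measurement. Benchmarks: positive control amphotericin B 10 µg/mL.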
PostGolgi yeast – growth inhibition of a yeast mutant, post-Golgi transport screen | post-Golgi transport phenotypic cell assay | inhibition, % at 10 µM | 98,000 compounds, 0.9% hits | AID 739;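 also: yeast cells grown in 1536-well plates; yeast grown about 18 h at 30C before absorbance read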
PostGolgi ctrl – inhibits growth of the yeast control strain | 98,000 compounds, 5% hits | inhibition, % at 10 µM | efflux-deficient yeast background strain, growth absorbance A615, 16 h
Yeast life ext – yeast lifespan extension; 130,000 compounds, 0.68% hits; S. cerevisiae growth with nicotinamide, OD615; deaD strain in restrictive glucose medium; inhibition of the nicotinamide effect, % at 10 µM;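 active = inhibition above a set limit, placed 3 SD over the median of all compounds, cut at about 26% in these data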;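 also: 0% = nicotinamide-treated wells and 100% = cells grown without nicotinamide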
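assay system = DeaD-strain S. cerevisiae | measured by = absorbance at 615 nm | probe or stimulus = nicotinamide 1.5 mM | buffer or medium = CSMM-D glucose medium, restrictive | times = 48 h at 30 °C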
Numbers without * were called inactive; · = not tested or not shown. Rule as the data show it, unless noted: active = inhibition above about 30%; inactive = the rest.

SMILES | Yeast growth inh | PostGolgi yeast | PostGolgi ctrl | Yeast life ext
O=C(NCCN1CCOCC1)c1cc(-c2ccc(F)cc2)on1 | 3.8 | 10.8 | 0.1 | -3.1
O=C(OCC(=O)N1CCN(C(=O)c2ccco2)CC1)c1cc(-c2ccccc2)nc2ccccc12 | -4.0 | 43.6* | 47.5* | -15.7
COc1cc2c(cc1OC)C(c1ccccc1F)OC(=O)C2 (configuration not stated) | -10.2 | · | · | -3.5
Cc1cc2ncn(C(=O)c3c(-c4ccccc4Cl)noc3C)c2cc1C | -14.8 | 0.6 | 3.7 | 4.8
CS(=O)(=O)N(CCc1ccccc1)CC(=O)N1CCN(c2ccc(F)cc2)CC1 | -0.1 | · | · | ·
CSc1nc2ccc(NS(=O)(=O)c3ccc4c(c3)OCCO4)cc2s1 | 3.7 | 8.5 | 31.5* | -12.7
Cc1cccc(NC(=O)/C(C#N)=C\c2cccnc2)c1 | -30.9 | -2.6 | 20.0 | -5.3
O=c1[nH]c(Cn2nnc(-c3ccccc3)n2)nc2scc(-c3ccccc3)c12 | -60.5 | -14.0 | 8.1 | 0.6
O=C(CCCCCNS(=O)(=O)c1ccc(Br)cc1)NCCN1CCOCC1 | -14.6 | 2.8 | -4.2 | -3.5
O=c1cc(O)c2c(=O)n(-c3ccccc3)c3c(c2o1)CCCCCC3 | -6.7 | · | · | 46.5*
Cc1ccc2nc(-c3ccc(NS(=O)(=O)c4ccc(F)cc4)cc3)sc2c1 | 90.7* | · | · | -7.2
Cn1c(-c2cc3c(C(F)(F)F)nn(C)c3s2)n[nH]c1=S | -41.9 | 14.8 | 15.2 | -14.3
CCN(CC)C(=O)Nc1cnc2ccccc2c1 | -57.1 | 2.9 | 32.7* | -18.5
CSc1nc2ccc(S(=O)(=O)NC3CCCCC3)cc2s1 | 17.7 | 0.2 | 70.6* | -4.3
FC(F)(F)c1cccc(Sc2cc(C(F)(F)F)nc(-c3ccccn3)n2)c1 | -51.4 | -10.2 | 42.3* | -6.0
N#Cc1c(N)c(C(=O)c2ccccc2)n2c1CCCC2 | -13.8 | -0.8 | 13.8 | -13.3
Cc1ccc(C(=O)Nc2ccc(Cc3ccncc3)cc2)cc1[N+](=O)[O-] | -31.7 | 87.2* | 49.9* | -11.7
CCOC(=O)c1c(Nc2nc(C)c(C(=O)NC)s2)sc(C)c1C | -20.7 | -1.4 | -6.5 | -26.2
CC(C)CC(c1nnnn1C(C)C)N1CCN(c2ccccc2)CC1 (configuration not stated) | -22.4 | -6.8 | 61.0* | -11.8
Cc1c(C)n(C(=O)CSc2nc3ccccc3[nH]2)c2ccccc12 | -36.3 | -2.4 | 31.4* | -6.3
O=C(CCCOc1ccc(Cl)cc1Cl)Nc1cccnc1 | -62.8 | 69.0* | 39.5* | -31.3
COc1cccc(CNC(=O)CCNS(=O)(=O)c2cccs2)c1 | 3.7 | -3.7 | 13.8 | -22.2
COc1cc(CC(=O)Nc2ccc(S(=O)(=O)N(C)C)cc2)cc(OC)c1OC | 12.3 | 2.1 | 4.6 | -9.3
Cc1ccccc1Cn1c(-c2cncs2)nc2ccccc21 | -70.9 | 23.9 | 35.4* | -7.7
FC(F)(F)c1cnc2c(c1)Nc1ccccc1S2 | -30.6 | 33.1* | 22.4 | -11.9
SMILES | Yeast growth inh | PostGolgi yeast | PostGolgi ctrl | Yeast life ext
Nc1c(C(=O)NC2CCCCC2)nsc1C(=O)OCC(=O)NC1CCCCC1 | -22.6 | -7.6 | 31.1* | -10.4
CC1=CC(=O)c2ccccc2C1=O | 67.7* | · | · | 12.1
O=C(Nc1ccccc1N1CCOCC1)c1ccccc1NS(=O)(=O)c1ccc(F)cc1 | -45.0 | 1.8 | 34.0* | 3.6
CCC12CN3CC(CC)(CN(C1)C3c1c(O)ccc3ccccc13)C2=O (configuration not stated) | -37.7 | -1.6 | 6.5 | 26.1*
Cc1sc(NC(=S)NC(=O)C2CCCCC2)c(C(N)=O)c1C | -23.6 | · | · | 2.7
O=C(CSCC(=O)N1CCN(c2ccccc2)CC1)Nc1nc(-c2ccc(Cl)s2)cs1 | 17.3 | 16.3 | 16.0 | -6.0
O=C(Nc1ccc(Cc2ccncc2)cc1)c1cccc([N+](=O)[O-])c1 | -41.8 | · | · | 0.8
CCN1C(=S)SC(=O)C1=C1C=C(C)N(Cc2ccco2)C(C)=C1 | -64.4 | -9.0 | 37.8* | -13.2
CC(C)(C)C(=O)[C@H]1[C@H](c2ccccc2)[C@@]2(N=C(c3ccccc3)OC2=O)C2c3ccccc3C=NN21 (some centres not stated) | -64.4 | -10.2 | 36.7* | 11.0
O=C(c1ccc2c(c1)OCO2)N1CCN(c2ncccn2)CC1 | -21.2 | · | · | -0.9
O=C(Cc1ccc(F)cc1)Nc1ccccc1Sc1ccccc1 | -19.2 | · | · | 4.4
